Assay results from ChEMBL document CHEMBL3627706, “Syntheses and evaluation of substituted aromatic hydroxamates and hydroxamic acids that target Mycobacterium tuberculosis” (2015).
Values after ≈ are worked out from the molar mass of the structure shown.

What was measured:
[1] = tested on: Mycobacterium tuberculosis; assay: Antimycobacterial activity against Mycobacterium tuberculosis in GAS medium by microplate alamar blue assay; format: functional
In short: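 Microplate alamar blue assay against M. tuberculosis grown in glycerol-alanine-salts (GAS) medium. MIC is reported in µM.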

[2] = tested on: Mycobacterium tuberculosis; assay: Antimycobacterial activity against Mycobacterium tuberculosis in 7H12 medium by microplate alamar blue assay; format: functional
In short: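 Microplate alamar blue assay against M. tuberculosis in 7H12 medium (7H9 plus casitone, palmitic acid, albumin and catalase). MIC is reported in µM.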

Bacillus spizizenii [3] = assay: Antibacterial activity against Bacillus subtilis ATCC 6633 at 1.66 microg/ml after 21 hrs by Kirby-Bauer agar diffusion assay; format: functional; conditions: ATCC 6633, 21 h, read-out: DIZ
Mycolicibacterium vaccae [4] = assay: Antibacterial activity against Mycobacterium vaccae IMET 10670 after 44 hrs by Kirby-Bauer agar diffusion assay; format: functional
In short: (§1)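 Test solutions for the agar diffusion assay were 20 mM in DMSO, diluted 10-fold with MeOH to 2 mM. M. vaccae plates were incubated at 37 °C for 44 h. Inhibition zones are recorded in mm, with unclear or very unclear zones flagged.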

Pseudomonas aeruginosa [5] = assay: microbe, parasite or virus in culture; conditions: K799/61, 21 h, read-out: DIZ
Pseudomonas aeruginosa [6] = assay: Antibacterial activity against Pseudomonas aeruginosa K799/61 after 21 hrs by Kirby-Bauer agar diffusion assay; format: functional
In short: (§2)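 Agar diffusion assay. Test solutions were made at 20 mM in DMSO and diluted 10-fold with MeOH to 2 mM. Plates were incubated at 37 °C for 21 h. Inhibition zone diameters are recorded in mm, with unclear or very unclear zones flagged.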

Pseudomonas aeruginosa [7] = assay: Antibacterial activity against wild type Pseudomonas aeruginosa K799 after 21 hrs by Kirby-Bauer agar diffusion assay; format: functional; in short: as §2
Micrococcus luteus [8] = assay: Antibacterial activity against Micrococcus luteus ATCC 10240 after 21 hrs by Kirby-Bauer agar diffusion assay; format: functional; in short: as §2
Staphylococcus aureus = assay: Antibacterial activity against Staphylococcus aureus SG511 after 21 hrs by Kirby-Bauer agar diffusion assay; format: functional; in short: as §2
Mycolicibacterium vaccae [9] = assay: Antibacterial activity against Mycobacterium vaccae IMET 10670 assessed as unclear inhibition zone after 44 hrs by Kirby-Bauer agar diffusion assay; format: functional; in short: as §1
Bacillus spizizenii [10] = assay: Antibacterial activity against Bacillus subtilis ATCC 6633 after 21 hrs by Kirby-Bauer agar diffusion assay; format: functional; in short: as §2
Escherichia coli [11] = assay: Antibacterial activity against Escherichia coli DC2 after 21 hrs by Kirby-Bauer agar diffusion assay; format: functional; in short: as §2
Pseudomonas aeruginosa [12] = assay: Antibacterial activity against wild type Pseudomonas aeruginosa K799 assessed as unclear inhibition zone after 21 hrs by Kirby-Bauer agar diffusion assay; format: functional; in short: as §2
Mycolicibacterium vaccae [13] = assay: Antibacterial activity against Mycobacterium vaccae IMET 10670 assessed as very unclear inhibition zone after 44 hrs by Kirby-Bauer agar diffusion assay; format: functional; in short: as §1
Pseudomonas aeruginosa [14] = assay: Antibacterial activity against Pseudomonas aeruginosa K799/61 assessed as unclear inhibition zone after 21 hrs by Kirby-Bauer agar diffusion assay; format: functional; in short: as §2
Escherichia coli [15] = assay: Antibacterial activity against Escherichia coli DC2 assessed as unclear inhibition zone after 21 hrs by Kirby-Bauer agar diffusion assay; format: functional; in short: as §2
Micrococcus luteus [16] = assay: Antibacterial activity against Micrococcus luteus ATCC 10240 assessed as very unclear inhibition zone after 21 hrs by Kirby-Bauer agar diffusion assay; format: functional; in short: as §2

Compound	MIC [1]	MIC [2]	diameter of the inhibition zone (DIZ) (Mycolicibacterium vaccae [4])	diameter of the inhibition zone (DIZ) (Pseudomonas aeruginosa [7])	diameter of the inhibition zone (DIZ) (Micrococcus luteus [8])	diameter of the inhibition zone (DIZ) (Staphylococcus aureus)	diameter of the inhibition zone (DIZ) (Bacillus spizizenii [10])	also measured
O=C(CC(=O)OCc1ccccc1)NOCc1ccccc1	27.1 µM (≈ 8.11 µg/mL)	86.6 µM (≈ 25.9 µg/mL)	–	–	–	–	–	–
O=C(NO)c1ccc(F)cc1	> 100 µM	> 100 µM	–	–	–	–	–	–
C=CCONC(=O)c1ccccc1	> 100 µM	> 100 µM	–	–	–	–	–	–
C=CCONC(=O)c1ccc([N+](=O)[O-])cc1	37.6 µM (≈ 8.36 µg/mL)	> 100 µM	–	–	–	–	–	–
C=CCONC(=O)CC(=O)OCc1ccc([N+](=O)[O-])cc1	98.6 µM (≈ 29 µg/mL)	98.7 µM (≈ 29 µg/mL)	–	–	–	–	–	–
O=C(NOCc1ccccc1)c1ccccc1	48.5 µM (≈ 11 µg/mL)	> 100 µM	–	–	–	–	–	–
O=C(CC(=O)OCc1ccc([N+](=O)[O-])cc1)NO	> 100 µM	> 100 µM	–	–	–	–	–	–
CC(C)(C)[Si](C)(C)ONC(=O)CC(=O)OCc1ccc([N+](=O)[O-])cc1	3.04 µM (≈ 1.12 µg/mL)	> 100 µM	–	–	–	–	–	–
O=C(O)c1cn(C2CC2)c2cc(N3CCNCC3)c(F)cc2c1=O [CIPROFLOXACIN]	–	–	20 mm	23 mm	0 mm	18 mm	–	zone of inhibition at 1.66 µg/mL (Bacillus spizizenii [3]): 19 mm; zone of inhibition at 1.66 µg/mL (Pseudomonas aeruginosa [5]): 26 mm; diameter of the inhibition zone (DIZ) (Pseudomonas aeruginosa [6]): 19 mm
O=C(NOCc1ccccc1)c1cc(Br)cc(C(F)(F)F)c1	80.5 µM (≈ 30.1 µg/mL)	> 100 µM	26 mm	0 mm	16 mm	20 mm	17.5 mm	diameter of the inhibition zone (DIZ) (Mycolicibacterium vaccae [9]): 32 mm; diameter of the inhibition zone (DIZ) (Escherichia coli [11]): 10 mm; diameter of the inhibition zone (DIZ) (Pseudomonas aeruginosa [6]): 0 mm
C=CCONC(=O)c1cc([N+](=O)[O-])cc(C(F)(F)F)c1	43.2 µM (≈ 12.5 µg/mL)	> 100 µM	–	–	–	–	–	–
CC(C)(C)[Si](C)(C)ONC(=O)c1ccccc1	24.3 µM (≈ 6.11 µg/mL)	> 50 µM	26 mm	14 mm	0 mm	0 mm	0 mm	diameter of the inhibition zone (DIZ) (Escherichia coli [11]): 0 mm; diameter of the inhibition zone (DIZ) (Pseudomonas aeruginosa [12]): 18 mm; diameter of the inhibition zone (DIZ) (Pseudomonas aeruginosa [6]): 0 mm
O=C(NOCc1ccccc1)c1ccc(F)cc1	42.3 µM (≈ 10.4 µg/mL)	> 100 µM	–	–	–	–	–	–
O=C(NOCc1ccccc1)c1ccc([N+](=O)[O-])cc1	13.6 µM (≈ 3.7 µg/mL)	90.4 µM (≈ 24.6 µg/mL)	–	–	–	–	–	–
O=C(NO)c1ccc(Cl)cc1	> 100 µM	> 100 µM	–	0 mm	0 mm	0 mm	0 mm	diameter of the inhibition zone (DIZ) (Escherichia coli [11]): 16 mm; diameter of the inhibition zone (DIZ) (Mycolicibacterium vaccae [13]): 15.5 mm; diameter of the inhibition zone (DIZ) (Pseudomonas aeruginosa [14]): 18 mm
O=C(NOCc1ccccc1)c1ccc(Cl)cc1	15.5 µM (≈ 4.07 µg/mL)	47.3 µM (≈ 12.4 µg/mL)	15 mm	14 mm	19 mm	19 mm	19 mm	diameter of the inhibition zone (DIZ) (Escherichia coli [11]): 0 mm; diameter of the inhibition zone (DIZ) (Pseudomonas aeruginosa [6]): 14 mm
CC(C)(C)[Si](C)(C)ONC(=O)c1cc([N+](=O)[O-])cc(C(F)(F)F)c1	> 100 µM	> 100 µM	14 mm	0 mm	0 mm	0 mm	20 mm	diameter of the inhibition zone (DIZ) (Escherichia coli [15]): 17 mm; diameter of the inhibition zone (DIZ) (Pseudomonas aeruginosa [6]): 0 mm
O=C(NOCc1ccccc1)c1cc([N+](=O)[O-])cc(C(F)(F)F)c1	10.7 µM (≈ 3.62 µg/mL)	> 100 µM	45 mm	0 mm	14 mm	20 mm	16 mm	diameter of the inhibition zone (DIZ) (Micrococcus luteus [16]): 20 mm; diameter of the inhibition zone (DIZ) (Escherichia coli [11]): 0 mm; diameter of the inhibition zone (DIZ) (Pseudomonas aeruginosa [6]): 0 mm
O=C(NO)c1ccc([N+](=O)[O-])cc1	0.71 µM (≈ 0.129 µg/mL)	7.79 µM (≈ 1.42 µg/mL)	30 mm	13 mm	0 mm	0 mm	0 mm	diameter of the inhibition zone (DIZ) (Mycolicibacterium vaccae [9]): 33 mm; diameter of the inhibition zone (DIZ) (Escherichia coli [11]): 0 mm; diameter of the inhibition zone (DIZ) (Pseudomonas aeruginosa [6]): 0 mm
CCOc1ccc(C(=O)NO)cc1	> 100 µM	48.1 µM (≈ 8.71 µg/mL)	0 mm	0 mm	0 mm	17 mm	20 mm	diameter of the inhibition zone (DIZ) (Escherichia coli [11]): 0 mm; diameter of the inhibition zone (DIZ) (Pseudomonas aeruginosa [14]): 14 mm
COC(=O)c1cc([N+](=O)[O-])cc(C(F)(F)F)c1	30 µM (≈ 7.46 µg/mL)	> 100 µM	–	–	–	–	–	–
CCOc1ccc(C(=O)NOCc2ccccc2)cc1	47.3 µM (≈ 12.8 µg/mL)	> 100 µM	–	–	–	–	–	–
CO[C@H]1/C=C/O[C@@]2(C)Oc3c(C)c(O)c4c(O)c(c(/C=N/N5CCN(C)CC5)c(O)c4c3C2=O)NC(=O)/C(C)=C\C=C\[C@H](C)[C@H](O)[C@@H](C)[C@@H](O)[C@@H](C)[C@H](OC(C)=O)[C@@H]1C [RIFAMPIN]	< 0.016 µM	0.03 µM (≈ 0.0247 µg/mL)	–	–	–	–	–	–
O=C(NO)c1cc([N+](=O)[O-])cc(C(F)(F)F)c1	> 100 µM	19.5 µM (≈ 4.87 µg/mL)	–	–	–	–	–	–
